Screening results as filed in PubChem BioAssay.
A selection: hits, their analogues and other compounds. The true share with any hit is near 3.5%.
MrgX1 PAM = human MrgX1 positive allosteric modulation, primary screen; B-score at 10 µM; MrgX1-HEK293, Fluo-4 calcium flux, FDSS; active compounds read high; 310,000 tested, 0.63% active; AID 588675;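 active means plate-corrected calcium response at least 3 library SD above typical, normal starting fluorescence, not activating the receptor alone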;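 further: compound read alongside a low EC10 to EC30 dose of BAM8-22 agonist; peak minus trough fluorescence over baseline measured at the second addition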
Target sequence (Q96LB2 whole entry, looked up): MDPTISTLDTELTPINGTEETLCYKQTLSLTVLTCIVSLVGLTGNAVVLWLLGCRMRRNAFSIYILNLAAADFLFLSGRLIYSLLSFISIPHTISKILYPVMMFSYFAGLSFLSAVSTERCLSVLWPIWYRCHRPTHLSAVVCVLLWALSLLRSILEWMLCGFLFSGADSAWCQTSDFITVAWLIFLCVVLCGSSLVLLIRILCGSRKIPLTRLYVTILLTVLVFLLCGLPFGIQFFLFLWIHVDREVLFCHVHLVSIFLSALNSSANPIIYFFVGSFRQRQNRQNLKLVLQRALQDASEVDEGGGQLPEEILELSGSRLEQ
RGS4 inh = human RGS4 inhibition. P49798. HEK293 M3R/RGS4 inducible, Fluo-4 calcium flux; active compounds read high; triggered by carbachol at its EC20. B-score at 10 µM. 310,000 tested, 0.45% active;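 active means B-score, a plate-corrected calcium signal, over three deviations above library mean, with baseline fluorescence within five deviations of library mean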;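 further: RGS4 expression induced by doxycycline in cells with stable M3 receptor; B-score is computed from the integrated fluorescence ratio over baseline after carbachol; higher B-score means a larger calcium signal and so more RGS4 inhibition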
Target sequence (P49798 whole entry, looked up): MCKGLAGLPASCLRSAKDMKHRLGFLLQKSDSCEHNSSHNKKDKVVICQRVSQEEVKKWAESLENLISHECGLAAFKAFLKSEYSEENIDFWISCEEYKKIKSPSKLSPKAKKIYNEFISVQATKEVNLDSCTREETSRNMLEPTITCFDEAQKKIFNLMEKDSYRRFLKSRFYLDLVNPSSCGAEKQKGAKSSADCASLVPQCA
MrgX1 ag = agonists of human MrgX1 receptor; AID 588627; 310,000 tested, 0.44% active; B-score at 10 µM; MrgX1-HEK293 cells, Fluo-4 calcium fluorescence, agonist mode; active compounds read high; Q96LB2;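 active means calcium response B-score plate-corrected fluorescence ratio at least 3 library SD, with starting fluorescence B-score inside 5 SD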
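Assay system: stable human MrgX1 HEK293 cell line. Quantity: 15,000 cells per well. Schedule: cells plated overnight, dye loaded 0.5 h 37 °C, 0.5 h room temperature. Detection: Fluo-4 NW calcium-flux fluorescence, kinetic read. Read-out basis: peak-minus-minimum fluorescence over baseline, converted to B scores. Control set: positive and negative control wells on each plate.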
RGS4 pot = RGS4 potentiation or activation | HEK293 M3R/inducible RGS4, carbachol calcium flux Fluo4; active compounds read low | B-score at 10 µM | 310,000 tested, 0.92% active | AID 463111;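 active means B-score of the integrated calcium signal more than 4 SD below the library mean, with starting fluorescence not abnormally high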;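 further: negative B-score means reduced calcium response which marks RGS4 activation or potentiation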
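System: HEK293 FlpIn-TREx cells, stable M3R, doxycycline-inducible RGS4. Timing: overnight RGS4 induction, 30 min dye load 37 °C, 20 min compound RT. Also added: carbachol, ECmax concentration. Measured by: Fluo4 fluorescence kinetic imaging of calcium. Evaluation: integrated calcium ratio converted to B score.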
MrgX1 antag = human MrgX1 receptor antagonism, primary screen. 310,000 tested, 1.3% active. AID 588676. MRGX1-HEK293 calcium flux, Fluo-4, BAM8-22 antagonism; active compounds read low. Q96LB2. B-score at 10 µM;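 active means calcium-response B-score plate-corrected more than 3 library SD below zero, starting fluorescence within 5 deviations, no agonist response on first addition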;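 further: peak minus trough fluorescence over baseline after final BAM8-22 challenge near maximal dose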
MrgX1 antag conf = confirmation of human MrgX1 receptor antagonists. shares compounds with MrgX1 antag. MrgX1-HEK293, BAM8-22 calcium flux, Fluo-4; active compounds read low. remaining BAM8-22 calcium response % of control (active compounds read low), % at 10 µM. 2,300 tested, 19% active. AID 602420;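 active means remaining agonist calcium response no higher than 100% minus 3 SD of agonist-only control wells, with starting fluorescence near control levels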;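 further: agonist BAM8-22 given at a near maximal EC90 to ECmax level; peak minus minimum fluorescence divided by baseline after agonist addition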
HEK293 Ca flux = counter-screen for MrgX1 antagonists: effect in parental HEK293 cells | fluorescence ratio F(max-min)/F0 at 10 µM | Fluo-4 calcium fluorescence, FDSS | 4,000 tested, 2% active | shares compounds with MrgX1 antag | AID 624111;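 active means duplicate-averaged calcium fluorescence ratio at least three times the standard deviation of buffer wells, a nonspecific response in parental cells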
HEK293 Ca counter = counter-screen for MrgX1 allosteric activators: effect in parental HEK293 cells. shares compounds with MrgX1 antag. 4,000 tested, 0.4% active. parental HEK293 calcium flux, Fluo-4 fluorescence ratio; active compounds read high. fluorescence ratio F(max-min)/F0 at 10 µM;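 active means calcium fluorescence ratio, averaged over duplicates, at least 3 SD of the buffer-well ratio, meaning a nonspecific response in receptor-free cells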;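 further: untransfected parental HEK293 lacking MrgX1 used as counterscreen for MrgX1 allosteric activators; fluorescence change taken during the second addition on a kinetic imager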
HEK293 Ca cntr2 = counter-screen for MrgX1 activators: effect in parental HEK293 cells; Fluo-4 calcium fluorescence (FDSS); active compounds read high; fluorescence ratio F(max-min)/F0 at 10 µM; AID 624115; shares compounds with MrgX1 antag; 4,000 tested, 8.7% active;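 active means calcium fluorescence ratio at least three times the spread of buffer wells, meaning a non-specific response in parental cells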
* marks the source's active call; other numbers are inactive results; i = inactive; . = no result given.

SMILES	MrgX1 PAM	RGS4 inh	MrgX1 ag	RGS4 pot	MrgX1 antag	MrgX1 antag conf	HEK293 Ca flux	HEK293 Ca counter	HEK293 Ca cntr2
Cc1ccc(NC(=O)CSc2ncnc3ccccc23)cc1S(=O)(=O)N1CCCCCC1	i	i	i	i	-5.31*	67.1%*	i	i	i
Cc1c(C)c2ccc(OC(C)C(=O)NCc3ccccn3)cc2oc1=O (stereo not given)	i	i	i	i	i	.	.	.	.
CCc1cccc(C)c1NC(=O)C1=C(C(=O)O)CCCC1	i	i	i	i	-7.79*	i	i	i	i
S=C(NCCNC(=S)Nc1ccccc1Cl)Nc1ccccc1Cl	i	i	i	i	-4.74*	84.6%*	i	i	i
Cc1cccc(C(=O)NCC(c2cccs2)N2CCOCC2)c1 (stereo not given)	i	i	i	i	i	.	.	.	.
COc1ccc2[nH]c(C(=O)N3CCN(Cc4ccccc4)CC3)cc2c1OC	i	i	i	i	i	.	.	.	.
COc1ccc(-c2nc3ccccc3c(=O)n2CCOc2ccc(C)cc2C)cc1	i	i	i	i	i	.	.	.	.
Cc1cc(C)n(CCCNC(=O)c2ccc3c(c2)NC(=O)CS3)n1	i	i	i	i	-8*	i	i	i	i
Cc1c(O)ccc2c(CC(=O)N[C@@H](Cc3ccccc3)C(=O)O)cc(=O)oc12	i	i	i	i	-4.89*	83.6%*	i	i	i
CCC(=O)OC1(C)C(=O)C=C2C=C(CCCCNC(=O)OC(C)(C)C)OC=C2C1=O (stereo not given)	i	i	i	i	i	.	.	.	.
Cc1ccc(-c2nn(-c3ccccc3)cc2CNCc2ccccc2)cc1	i	i	i	i	i	.	.	.	.
C=CCn1c(N2CCCC2)nc2c1c(=O)[nH]c(=O)n2C	i	i	i	i	-8.69*	i	i	i	i
COC(=O)c1sc(NC(=O)c2ccc(Cn3cc(Cl)cn3)o2)c(C#N)c1C	i	i	i	i	-4.57*	i	i	i	i
Cn1c(=O)c2c(nc(CN3CCOCC3)n2CCc2ccccc2)n(C)c1=O	i	i	i	i	-4.88*	i	i	i	i
CC(=O)Nc1nc(C(=O)O)cs1	i	i	i	i	-4.95*	81.0%*	i	i	i
CCOc1ccc(N(CC(=O)NCc2ccc(F)cc2)C(=O)c2ccco2)cc1	i	i	i	i	i	.	.	.	.
Cc1ccccc1NC(=O)c1cc([N+](=O)[O-])ccc1NCCN1C(=O)CCC1=O	i	i	i	i	i	.	.	.	.
O=C(c1cc(COc2c(F)cccc2F)on1)N1CCC(c2ccccc2Cl)C1 (stereo not given)	i	i	i	i	i	.	.	.	.
CCOC(=O)N/C(N)=N/c1nc2ccccc2s1	i	i	i	i	-7.65*	i	i	i	i
COc1ccc(C(=O)NCc2ccc3c(c2)OCO3)c(OC)c1	i	i	i	i	i	.	.	.	.
Cc1cc(C)nc(/N=C(\N)Nc2ccc(S(N)(=O)=O)cc2)n1	i	i	i	i	i	.	.	.	.
O=C(NNC(=S)Nc1ccccc1)c1cccs1	i	i	i	i	i	.	.	.	.
Cc1ccc(CN2CCN(Cc3ccc(C)s3)CC2CCO)cc1 (stereo not given)	i	i	i	i	-5.08*	i	i	i	i
CCNc1nc(C23CC4CC(CC(C4)C2)C3)cs1	i	i	i	i	i	.	.	.	.
O=C(O)CN(c1ccccc1)S(=O)(=O)c1cc(C(F)(F)F)cc(C(F)(F)F)c1	i	i	i	i	i	.	.	.	.
SMILES	MrgX1 PAM	RGS4 inh	MrgX1 ag	RGS4 pot	MrgX1 antag	MrgX1 antag conf	HEK293 Ca flux	HEK293 Ca counter	HEK293 Ca cntr2
CC1=C(C(=O)OCc2ccccc2)C(c2ccc(Cl)cc2Cl)NC(=O)N1CCCC(=O)O (stereo not given)	i	.	i	.	i	.	.	.	.
COc1ccc(OCC(=O)N2CCN(S(=O)(=O)c3ccccc3[N+](=O)[O-])CC2)cc1	i	i	i	i	i	.	.	.	.
Cc1ccc(CNc2cnccn2)cc1	i	i	i	i	-6.11*	i	i	i	i
O=C(c1cnn2c(C(F)F)cc(-c3ccccc3)nc12)N1CCc2ccccc21	i	i	i	i	-4.73*	i	i	i	i
CCOC(=O)c1cnc2ccccc2c1Nc1ccc2c(c1)OCCO2	i	i	i	i	-5.54*	i	i	i	i
CCOC(=O)c1nn(-c2ccc3c(c2)CCN3C(C)=O)cc1O	i	i	i	i	i	.	.	.	.
O=C(CC(=O)Nc1nc(C23CC4CC(CC(C4)C2)C3)cs1)NCCO	i	i	i	i	-5.69*	65.3%*	i	i	i
Cc1ccc2c(c1)[nH]c1c(N3CCN(Cc4ccccc4)CC3)ncnc12	i	i	i	i	i	.	.	.	.
COc1ccc(C(O)C(CN2CCOCC2)c2ccccc2)cc1F (stereo not given)	i	i	i	i	-5.56*	i	i	i	i
Cc1cccnc1NC(=S)NC(=O)c1cncc(Br)c1	i	i	i	i	-4.55*	i	i	i	i
CCCc1nnc(-c2ccc(OC)cc2)o1	i	i	i	i	-5.97*	i	i	i	i
Cc1cc(C)c2nc(N3CCCC(C(=O)NCCCN4CCOCC4)C3)sc2c1 (stereo not given)	i	i	i	i	i	.	.	.	.
CCN1CCN(C(=O)c2cnn3c(C(F)F)cc(-c4ccc(C)cc4)nc23)CC1	i	i	i	i	-8.53*	i	i	i	i
